According to PubChem BioAssay AID504414 (Broad Institute, 2011):
Among all 330,000 compounds or so, about 55 (0.02%) were called active. The sample holds actives, similar compounds and a random draw of the others, so the mix is not that of the screen.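 Rule for the calls: active = highest replicate inhibition of at least 40%; inactive = the rest.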

biological target: Golgi-associated PDZ and coiled-coil motif-containing protein (Homo sapiens) (UniProt Q9HD26); assay: disruption of CAL PDZ-reporter peptide interaction – biochemical, fluorescence polarization, Cer-tagged CAL PDZ, HTS, primary screen (AID 504414); settings: purified CAL PDZ, TMR-peptide fluorescence polarization, 1 h; at 20 µM; stronger effect = higher value;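 note: plate controls were DMSO neutral control wells for no effect and unlabeled competitor peptide control wells for full effect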
Method in brief: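 Read-out basis: mP drop reported as inhibition | Assay system: Tagged CAL PDZ protein CerCALP, purified | Benchmarks: Unlabelled peptide for full inhibition, DMSO wells as neutral | Schedule: 1 h incubation at room temperature before polarization reading | Buffer or medium: Sodium phosphate/NaCl buffer pH 7.4 with TCEP, IgG, Thesit | Doses: Single point, 20 µM | Measured by: Fluorescence polarization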

inhibition, inactive:
Cc1ccc(NC(=O)CN2C(=O)NC(C)(c3ccc(Cl)cc3)C2=O)c(Br)c1 (stereo not drawn) -4.23%
O=C1COc2c1ccc(O)c2O -0.377%
NC1=NC(=O)C(Cc2cccc(Cl)c2Cl)S1 (stereo not drawn) 1.03%
CC(C)CCN1CCN=C1N(C)C -2.49%
CCCn1c(N)c(N(CCOC)C(=O)C2CCCC2)c(=O)[nH]c1=O -0.787%
CN1CCN(CC(O)COCc2ccc3c(c2)OCO3)CC1 (stereo not drawn) 0.909%
CCC(C)Sc1nc2c(cnn2-c2ccc(F)cc2)c(=O)[nH]1 (stereo not drawn) -0.979%
CCOc1cc(C(=O)N(Cc2ccccc2)c2ccc(C)cc2)ccc1OCC(=O)N1CCOCC1 -0.206%
CC(OC(=O)c1ccc(-n2cnnn2)cc1)C(=O)NCc1ccccc1 (stereo not drawn) -0.615%
O=C(/C=C/c1ccccc1[N+](=O)[O-])OCC(=O)N1CCCC1 -0.608%
Clc1c(OCCCn2ccnc2)ccc2ccccc12 -0.854%
COc1ccc(N2CCN(C(=O)c3ccc(N4CCCCS4(=O)=O)cc3)CC2)cc1 -1.77%
Clc1cc(-c2ccc(/C=N/n3cnnc3)o2)ccc1Br -4.91%
Cc1ccccc1OCCC(=O)OCC(=O)NCCc1ccc(S(N)(=O)=O)cc1 -0.918%
COc1ccc(-n2c(O)c(C=NCC(c3ccco3)N3CCCC3)c3ccccc3c2=O)cc1OC (stereo not drawn) -2.24%
O=S(=O)(c1ccc(Cl)cc1)N1CCCN(c2ccc(C(F)(F)F)cn2)CC1 -1.87%
COc1cc(NC(=O)c2ccc3c(c2)OCO3)ccc1NC(=O)c1cccs1 -2.17%
C=CC(COCc1ccccc1)N(Cc1ccccc1)S(=O)(=O)c1ccccc1Br (stereo not drawn) 0.0215%
COc1ccc2c(c1)c(=Cc1ccc(N(C)C)cc1)c1cc(-c3ccccc3)[n+](C)n12 32%
CC(=O)c1nc(N2C(=O)C3CC=C(C)CC3C2=O)sc1C (stereo not drawn) -0.266%
CCCCc1nnc(NC(=O)CSc2nc(C)cc(=O)[nH]2)s1 -0.42%
CSCCNC(=O)c1ccc2nc(Cc3ccccc3F)oc2c1 0.068%
CC(C)NC(=O)COCc1cc(-c2ccc3c(c2)OCO3)on1 0.0991%
